Assay results: ChEMBL document CHEMBL1759890, “3,5-Disubstituted-indole-7-carboxamides: the discovery of a novel series of potent, selective inhibitors of IKK-β” (Bioorg Med Chem Lett, 2011)
≈ marks a conversion by molar mass, not a printed value.

How the values were obtained:
[1] = target: T1, Inhibitor of nuclear factor kappa-B kinase subunit beta (Homo sapiens, UniProt O14920); experiment: Inhibition of IKK-beta
T1 sequence (O14920 whole entry): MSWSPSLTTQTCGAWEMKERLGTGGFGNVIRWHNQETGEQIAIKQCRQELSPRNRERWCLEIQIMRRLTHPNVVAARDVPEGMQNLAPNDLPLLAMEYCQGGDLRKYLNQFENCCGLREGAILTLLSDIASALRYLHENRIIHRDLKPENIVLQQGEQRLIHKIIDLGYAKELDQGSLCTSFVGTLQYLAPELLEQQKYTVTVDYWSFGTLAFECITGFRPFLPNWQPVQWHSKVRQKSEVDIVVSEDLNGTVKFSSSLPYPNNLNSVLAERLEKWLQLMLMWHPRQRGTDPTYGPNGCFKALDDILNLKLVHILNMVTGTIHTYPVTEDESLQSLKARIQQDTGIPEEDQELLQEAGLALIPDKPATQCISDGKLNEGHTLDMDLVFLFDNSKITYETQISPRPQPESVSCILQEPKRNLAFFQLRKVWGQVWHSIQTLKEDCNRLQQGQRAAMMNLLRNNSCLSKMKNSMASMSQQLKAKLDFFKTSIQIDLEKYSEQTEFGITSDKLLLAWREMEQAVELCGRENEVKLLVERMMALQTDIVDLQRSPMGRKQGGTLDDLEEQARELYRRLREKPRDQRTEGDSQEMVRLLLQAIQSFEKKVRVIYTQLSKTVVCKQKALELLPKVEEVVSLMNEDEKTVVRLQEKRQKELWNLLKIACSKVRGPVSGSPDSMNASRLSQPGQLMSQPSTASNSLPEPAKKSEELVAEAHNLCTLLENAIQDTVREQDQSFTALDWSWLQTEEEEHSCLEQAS

[2] = target: T2, Inhibitor of nuclear factor kappa-B kinase subunit alpha (Homo sapiens, UniProt O15111); experiment: Inhibition of IKK-alpha
T2 sequence (O15111 whole entry): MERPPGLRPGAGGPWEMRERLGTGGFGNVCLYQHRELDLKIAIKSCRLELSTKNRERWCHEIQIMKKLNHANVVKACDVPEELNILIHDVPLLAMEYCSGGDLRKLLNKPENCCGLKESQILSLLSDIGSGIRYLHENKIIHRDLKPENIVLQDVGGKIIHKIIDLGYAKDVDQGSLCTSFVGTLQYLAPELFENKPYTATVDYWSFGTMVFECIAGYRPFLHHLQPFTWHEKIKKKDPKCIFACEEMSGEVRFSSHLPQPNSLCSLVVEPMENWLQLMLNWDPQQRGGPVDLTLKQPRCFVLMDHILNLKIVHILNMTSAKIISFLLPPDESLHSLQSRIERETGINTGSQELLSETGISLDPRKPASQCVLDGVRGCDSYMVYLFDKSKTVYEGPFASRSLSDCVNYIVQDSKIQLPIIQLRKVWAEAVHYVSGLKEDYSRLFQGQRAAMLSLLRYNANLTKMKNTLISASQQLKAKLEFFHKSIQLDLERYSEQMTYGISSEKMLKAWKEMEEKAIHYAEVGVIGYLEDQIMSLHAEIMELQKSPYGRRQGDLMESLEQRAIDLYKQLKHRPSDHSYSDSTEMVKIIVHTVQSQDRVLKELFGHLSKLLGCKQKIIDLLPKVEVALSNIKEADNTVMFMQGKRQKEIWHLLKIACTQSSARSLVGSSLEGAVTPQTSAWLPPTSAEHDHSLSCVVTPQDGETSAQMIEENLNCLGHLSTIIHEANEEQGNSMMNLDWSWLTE
Summary of the method: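 Done the same way as the IKK-β TR-FRET assay but with 6-His-tagged full-length IKK-α. Buffer is 50 mM HEPES, 10 mM MgCl₂, 1 mM CHAPS pH 7.4, 1 mM DTT, 0.01% w/v BSA. GST-IκBα substrate 25 nM final, ATP 1 μM final, DMSO below 5% final. Error about ±0.3 log units.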

PBMC = experiment: Antiinflammatory activity in human PBMC assessed as inhibition of LPS-induced TNF-alpha production; type: functional, cell-based
Summary of the method: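 Human peripheral blood mononuclear cells stimulated with LPS. Read-out is inhibition of TNF-α production, reported as pIC50.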

[3] = target: T3, Inhibitor of nuclear factor kappa-B kinase subunit epsilon (Homo sapiens, UniProt Q14164); experiment: Inhibition of IKK-epsilon
T3 sequence (Q14164 whole entry): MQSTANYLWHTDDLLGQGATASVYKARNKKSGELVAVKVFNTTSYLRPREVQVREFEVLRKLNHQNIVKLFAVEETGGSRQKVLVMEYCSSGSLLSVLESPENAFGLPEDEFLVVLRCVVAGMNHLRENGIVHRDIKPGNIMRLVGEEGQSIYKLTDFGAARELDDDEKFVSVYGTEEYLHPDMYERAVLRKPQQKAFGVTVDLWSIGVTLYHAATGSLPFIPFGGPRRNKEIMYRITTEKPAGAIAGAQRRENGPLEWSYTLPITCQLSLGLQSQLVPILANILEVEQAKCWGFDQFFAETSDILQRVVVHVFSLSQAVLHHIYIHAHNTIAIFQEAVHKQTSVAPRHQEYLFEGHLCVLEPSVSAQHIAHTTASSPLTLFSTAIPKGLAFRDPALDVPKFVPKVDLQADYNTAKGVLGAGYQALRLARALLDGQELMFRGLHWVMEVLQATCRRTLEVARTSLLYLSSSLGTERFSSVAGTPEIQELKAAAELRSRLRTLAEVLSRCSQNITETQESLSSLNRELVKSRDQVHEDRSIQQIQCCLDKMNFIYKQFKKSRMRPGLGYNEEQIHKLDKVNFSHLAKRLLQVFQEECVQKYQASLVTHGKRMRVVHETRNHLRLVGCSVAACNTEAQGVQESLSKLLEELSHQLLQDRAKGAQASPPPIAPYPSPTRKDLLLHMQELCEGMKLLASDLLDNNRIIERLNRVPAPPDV

[4] = target: T4, Serine/threonine-protein kinase TBK1 (Homo sapiens, UniProt Q9UHD2); experiment: Inhibition of TBK-1
T4 sequence (Q9UHD2 whole entry): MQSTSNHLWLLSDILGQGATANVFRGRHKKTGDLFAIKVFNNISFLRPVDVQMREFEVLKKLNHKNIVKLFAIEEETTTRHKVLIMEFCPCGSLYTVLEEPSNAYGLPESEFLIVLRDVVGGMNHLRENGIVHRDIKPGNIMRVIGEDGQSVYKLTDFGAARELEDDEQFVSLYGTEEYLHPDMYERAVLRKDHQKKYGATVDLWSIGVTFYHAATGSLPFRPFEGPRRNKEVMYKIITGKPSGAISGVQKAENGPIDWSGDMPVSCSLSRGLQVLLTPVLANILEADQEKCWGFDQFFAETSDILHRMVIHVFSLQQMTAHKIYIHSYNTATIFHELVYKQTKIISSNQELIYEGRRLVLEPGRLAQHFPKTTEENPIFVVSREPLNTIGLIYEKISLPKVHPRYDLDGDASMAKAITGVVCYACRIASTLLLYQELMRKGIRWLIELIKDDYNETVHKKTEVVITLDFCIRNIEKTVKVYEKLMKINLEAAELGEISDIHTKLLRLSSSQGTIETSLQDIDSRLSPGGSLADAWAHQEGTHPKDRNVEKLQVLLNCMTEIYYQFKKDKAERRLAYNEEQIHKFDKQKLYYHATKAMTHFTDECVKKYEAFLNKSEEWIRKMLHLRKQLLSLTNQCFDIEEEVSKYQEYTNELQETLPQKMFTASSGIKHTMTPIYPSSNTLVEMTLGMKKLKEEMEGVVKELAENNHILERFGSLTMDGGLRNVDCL

[5] = target: Macrophage colony-stimulating factor 1 receptor (Homo sapiens, UniProt P07333); experiment: Inhibition of c-FMS
Chain of Macrophage colony-stimulating factor 1 receptor (P07333 whole entry): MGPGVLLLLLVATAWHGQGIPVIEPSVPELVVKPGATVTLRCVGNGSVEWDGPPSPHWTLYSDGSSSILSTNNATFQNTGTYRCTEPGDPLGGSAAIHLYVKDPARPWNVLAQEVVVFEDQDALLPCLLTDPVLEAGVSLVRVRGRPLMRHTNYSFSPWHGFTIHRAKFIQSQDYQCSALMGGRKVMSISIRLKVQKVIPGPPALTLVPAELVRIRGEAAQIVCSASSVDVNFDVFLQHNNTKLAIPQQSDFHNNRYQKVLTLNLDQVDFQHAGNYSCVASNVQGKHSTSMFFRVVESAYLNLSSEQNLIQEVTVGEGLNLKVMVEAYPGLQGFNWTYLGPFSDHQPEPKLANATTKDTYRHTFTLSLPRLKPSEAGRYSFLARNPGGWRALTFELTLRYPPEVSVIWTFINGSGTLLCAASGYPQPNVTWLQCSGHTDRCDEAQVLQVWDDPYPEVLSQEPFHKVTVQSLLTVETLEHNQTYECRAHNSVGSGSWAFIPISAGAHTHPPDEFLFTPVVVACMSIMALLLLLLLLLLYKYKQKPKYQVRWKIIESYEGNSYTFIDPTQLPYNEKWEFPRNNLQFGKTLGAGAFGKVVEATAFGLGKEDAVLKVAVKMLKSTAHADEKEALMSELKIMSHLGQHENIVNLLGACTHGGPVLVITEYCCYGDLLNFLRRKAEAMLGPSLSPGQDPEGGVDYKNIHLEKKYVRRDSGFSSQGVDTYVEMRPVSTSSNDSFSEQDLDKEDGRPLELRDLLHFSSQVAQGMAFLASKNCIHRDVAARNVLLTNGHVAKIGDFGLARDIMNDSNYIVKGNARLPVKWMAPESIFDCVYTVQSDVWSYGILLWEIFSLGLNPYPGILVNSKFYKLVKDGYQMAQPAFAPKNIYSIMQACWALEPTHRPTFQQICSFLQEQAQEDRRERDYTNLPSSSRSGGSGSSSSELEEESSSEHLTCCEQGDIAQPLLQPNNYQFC

[6] = target: Tyrosine-protein kinase BTK (Homo sapiens, UniProt Q06187); experiment: Inhibition of BTK
Chain of Tyrosine-protein kinase BTK (Q06187 whole entry): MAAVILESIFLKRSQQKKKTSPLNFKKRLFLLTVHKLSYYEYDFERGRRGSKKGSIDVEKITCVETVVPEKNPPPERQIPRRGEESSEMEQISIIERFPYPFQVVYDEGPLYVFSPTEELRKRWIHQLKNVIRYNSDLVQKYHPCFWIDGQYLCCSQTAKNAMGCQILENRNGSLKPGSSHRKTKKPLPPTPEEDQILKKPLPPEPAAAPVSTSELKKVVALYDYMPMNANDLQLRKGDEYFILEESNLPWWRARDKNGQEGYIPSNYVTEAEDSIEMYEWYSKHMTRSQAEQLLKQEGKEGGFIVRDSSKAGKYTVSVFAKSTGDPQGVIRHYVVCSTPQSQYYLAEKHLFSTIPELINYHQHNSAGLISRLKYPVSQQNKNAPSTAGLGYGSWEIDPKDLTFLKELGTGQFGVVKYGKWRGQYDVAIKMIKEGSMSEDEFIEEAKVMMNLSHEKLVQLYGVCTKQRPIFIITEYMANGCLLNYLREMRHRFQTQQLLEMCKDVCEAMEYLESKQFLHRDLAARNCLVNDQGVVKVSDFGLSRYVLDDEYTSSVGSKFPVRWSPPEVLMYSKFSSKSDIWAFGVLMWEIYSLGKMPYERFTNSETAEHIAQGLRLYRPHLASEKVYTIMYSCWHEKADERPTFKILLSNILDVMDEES

[7] = Aqueous solubility of the compound; type: physicochemical
serum albumin = serum albumin (Homo sapiens, UniProt P02768); experiment: Binding affinity to human serum albumin; type: ADME; conditions: read-out: PB
Chain of serum albumin (P02768 whole entry): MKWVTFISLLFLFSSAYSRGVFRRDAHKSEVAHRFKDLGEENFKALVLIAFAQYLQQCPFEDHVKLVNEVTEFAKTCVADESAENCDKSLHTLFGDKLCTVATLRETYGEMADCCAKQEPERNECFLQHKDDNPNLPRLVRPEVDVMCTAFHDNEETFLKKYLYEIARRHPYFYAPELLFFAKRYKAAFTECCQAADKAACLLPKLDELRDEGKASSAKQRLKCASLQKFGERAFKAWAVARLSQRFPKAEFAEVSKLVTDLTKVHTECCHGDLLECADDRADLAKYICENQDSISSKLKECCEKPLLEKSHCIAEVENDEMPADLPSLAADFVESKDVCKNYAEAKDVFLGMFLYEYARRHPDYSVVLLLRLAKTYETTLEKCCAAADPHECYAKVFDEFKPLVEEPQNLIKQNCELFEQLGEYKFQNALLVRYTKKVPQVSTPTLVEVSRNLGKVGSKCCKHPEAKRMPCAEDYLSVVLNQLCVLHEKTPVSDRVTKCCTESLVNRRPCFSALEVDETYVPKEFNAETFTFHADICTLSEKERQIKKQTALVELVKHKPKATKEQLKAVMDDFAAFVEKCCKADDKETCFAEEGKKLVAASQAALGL

[8] = Oral bioavailability in rat; type: ADME, organism-based; conditions: in vivo

IC50 [1] [nM] | IC50 [2] [nM] | Compound | other results
1580 | 10000 | NC(=O)c1cc(-c2ccccc2)cc2cc[nH]c12 | –
1580 | 10000 | N#Cc1cccc(-c2cc(C(N)=O)c3[nH]ccc3c2)c1 | –
6310 | > 15800 | NC(=O)c1cc(-c2ccccc2Cl)cc2cc[nH]c12 | –
794 | 5010 | NC(=O)c1cc(-c2cccc(Cl)c2)cc2cc[nH]c12 | –
316 | 6310 | NC(=O)c1cc(-c2ccc(Cl)cc2)cc2cc[nH]c12 | –
2510 | 15800 | NC(=O)c1cc(-c2cccc(CO)c2)cc2cc[nH]c12 | –
1260 | 15800 | NC(=O)c1cc(-c2ccc(CO)cc2)cc2cc[nH]c12 | –

More lines, now with the values behind:

Compound | IC50 [1] [nM] | IC50 [2] [nM] | other results
NC(=O)c1cc(Br)cc2c3c([nH]c12)CCCC3 | 2510 | – | –
O=C(O)c1cc(-c2ccccc2)cc2cc[nH]c12 | > 15800 | – | –
CS(=O)(=O)Nc1ccc(-c2cc(C(N)=O)c3[nH]ccc3c2)cc1 | 501 | 3980 | –
COc1ccncc1-c1cc(C(N)=O)c2[nH]ccc2c1 | 1580 | 12600 | –
NC(=O)c1cc(-c2cc3ccccc3o2)cc2cc[nH]c12 | 501 | 3980 | –
NC(=O)c1cc(-c2ccccc2)cc2c(C3CCCNC3)c[nH]c12 (centres undefined) | 158 | 1580 | IC50 (PBMC): 631 nM; IC50 [3]: > 3160 nM; IC50 [4]: > 3160 nM; IC50 [5]: 1580 nM; IC50 [6]: 1260 nM; solubility [7]: 136 µg/mL (≈ 426 µM); fraction unbound (serum albumin): 0.09; bioavailability [8]: 22%
NC(=O)c1cc(-c2ccccc2)cc2c(C3CCNCC3)c[nH]c12 | 501 | 10000 | –
CC(C)S(=O)(=O)N1CCC(c2c[nH]c3c(C(N)=O)cc(-c4ccccc4)cc23)CC1 | 20 | 3160 | –
CCS(=O)(=O)N1CCC(c2c[nH]c3c(C(N)=O)cc(-c4ccccc4)cc23)CC1 | 25.1 | 2000 | –
NC(=O)c1cc(-c2ccccc2)cc2c(C3CCN(S(=O)(=O)c4ccc(Cl)cc4)CC3)c[nH]c12 | 398 | 7940 | –
CCc1ccc(-c2cc(C(N)=O)c(NC(N)=O)s2)cc1 | 7.94 | – | –
CN(C)C(=O)c1cc(-c2ccccc2)cc2cc[nH]c12 | > 15800 | – | –
NC(=O)c1cc(-c2cncnc2)cc2cc[nH]c12 | 5010 | 15800 | –
